What was measured:
[1] = molecular target: Prostaglandin G/H synthase 1 (Homo sapiens) (UniProt P23219); experiment: Inhibition of COX1 by human platelet assay; set-up: concentration or dose not given beside the values; conditions: concentration not given here
In short: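 Enzyme activities measured in human platelets incubated for 60 min in buffer solution at 37 °C. 12-LOX activity was read out as formation of 12(S)-HETE. COX-1 activity was read out as formation of its eicosanoid product.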

[2] = system: HT-29; experiment: Antiproliferative activity against HT29 cells; type: functional, cell-based; conditions: Homo sapiens
[3] = Stability in phosphate buffer; type: physicochemical
[4] = system: Arachidonate 12-lipoxygenase, platelet type (Homo sapiens); experiment: Inhibition of LOX12 by human platelet assay; set-up: concentration or dose not given beside the values; conditions: concentration not given here
[5] = system: MCF7; experiment: Antiproliferative activity against MCF7 cells; type: functional, cell-based; conditions: Homo sapiens

Chain of Prostaglandin G/H synthase 1 (Homo sapiens) (P23219 whole entry): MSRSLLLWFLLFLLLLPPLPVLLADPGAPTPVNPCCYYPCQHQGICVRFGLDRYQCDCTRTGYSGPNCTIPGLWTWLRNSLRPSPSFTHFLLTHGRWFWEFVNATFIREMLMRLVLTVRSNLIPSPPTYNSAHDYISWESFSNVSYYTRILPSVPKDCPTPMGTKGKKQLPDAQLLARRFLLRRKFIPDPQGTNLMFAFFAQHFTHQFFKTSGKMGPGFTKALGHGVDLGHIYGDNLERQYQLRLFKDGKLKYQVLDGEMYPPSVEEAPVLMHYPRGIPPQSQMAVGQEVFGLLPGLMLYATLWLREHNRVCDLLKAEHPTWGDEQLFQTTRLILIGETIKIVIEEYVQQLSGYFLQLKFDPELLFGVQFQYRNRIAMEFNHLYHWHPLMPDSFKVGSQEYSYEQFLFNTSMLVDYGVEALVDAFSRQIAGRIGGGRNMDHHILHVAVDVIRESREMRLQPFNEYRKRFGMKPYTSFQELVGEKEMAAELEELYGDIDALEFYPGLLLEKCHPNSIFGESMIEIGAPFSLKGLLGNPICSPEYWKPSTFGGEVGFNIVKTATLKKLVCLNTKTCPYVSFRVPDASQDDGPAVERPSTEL

## CC(=O)OCC(OC(C)=O)C(OC(C)=O)C(Cn1c2nc(=O)n(COC(=O)C(C)c3ccc(CC(C)C)cc3)c(=O)c-2nc2cc(C)c(C)cc21)OC(C)=O (stereo not drawn)
[1]
  inhibition: 15%
[2]
  IC50: 12.1 µM
[3]
  Stability: Stable
[4]
  inhibition: < 11%
[5]
  IC50: 12.3 µM

## CC(=O)OCC(OC(C)=O)C(OC(C)=O)C(Cn1c2nc(=O)n(CCCCCOC(=O)C(C)c3ccc(CC(C)C)cc3)c(=O)c-2nc2cc(C)c(C)cc21)OC(C)=O (stereo not drawn)
[1]
  inhibition: 43%
[2]
  IC50: 13.1 µM
[3]
  Stability: Stable
[4]
  inhibition: < 11%
[5]
  IC50: 9.5 µM

## CC(=O)OCC(OC(C)=O)C(OC(C)=O)C(Cn1c2nc(=O)[nH]c(=O)c-2nc2cc(C)c(C)cc21)OC(C)=O (stereo not drawn)
[2]
  IC50: 90.9 µM
[5]
  IC50: 53.4 µM

## CC(=O)OCC(OC(C)=O)C(OC(C)=O)C(Cn1c2nc(=O)n(CCCOC(=O)C(C)c3ccc(CC(C)C)cc3)c(=O)c-2nc2cc(C)c(C)cc21)OC(C)=O (stereo not drawn)
[1]
  inhibition: 15%
[2]
  IC50: 9.3 µM
[3]
  Stability: Stable
[4]
  inhibition: < 11%
[5]
  IC50: 7.8 µM

## CC(C)Cc1ccc([C@H](C)C(=O)O)cc1 [DEXIBUPROFEN]
[1]
  inhibition: 90%
[2]
  IC50: > 1000 µM
[5]
  IC50: 795 µM

## O=c1[nH]cc(F)c(=O)[nH]1 [FLUOROURACIL]
[2]
  IC50: 7.3 µM

## CC(=O)OCC(OC(C)=O)C(OC(C)=O)C(Cn1c2nc(=O)n(CCOC(=O)C(C)c3ccc(CC(C)C)cc3)c(=O)c-2nc2cc(C)c(C)cc21)OC(C)=O (stereo not drawn)
[1]
  inhibition: 15%
[2]
  IC50: 12.7 µM
[3]
  Stability: Stable
[4]
  inhibition: < 11%
[5]
  IC50: 14.9 µM

## CC(=O)OCC(OC(C)=O)C(OC(C)=O)C(Cn1c2nc(=O)n(CCO)c(=O)c-2nc2cc(C)c(C)cc21)OC(C)=O (stereo not drawn)
[2]
  IC50: > 100 µM
[5]
  IC50: > 100 µM

## CC(=O)OCC(OC(C)=O)C(OC(C)=O)C(Cn1c2nc(=O)n(CCCCOC(=O)C(C)c3ccc(CC(C)C)cc3)c(=O)c-2nc2cc(C)c(C)cc21)OC(C)=O (stereo not drawn)
[1]
  inhibition: 37%
[2]
  IC50: 10.5 µM
[3]
  Stability: Stable
[4]
  inhibition: < 11%
[5]
  IC50: 9.5 µM
